Laboratory results published in the EternaBench riboswitch data.

System: MS2 coat protein
Test: apparent Kd, MS2 coat protein; higher = weaker binding; RNA-MaP array; FMN 200 µM where present
How it was run: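 Apparent Kd: the median of filtered binding-curve fits from single clusters. Designs were transcribed on Illumina sequencing-chip clusters by stalled E. coli RNA polymerase and titrated with SNAP-549-labelled MS2 coat protein from 0.7 or 1.5 nM, doubling to 3 µM, in 100 mM Tris-HCl pH 7.5, 80 mM KCl, 4 mM MgCl2, BSA, DTT, yeast tRNA and Tween-20. Each series ran without and then with constant ligand, and green signal was normalised to red-channel RNA signal and control-cluster median Fmax.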

[1] = designed as: OFF switch for flavin mononucleotide, no ligand
[2] = ligand present: flavin mononucleotide, designed as: OFF switch for flavin mononucleotide
[3] = designed as: ON switch for flavin mononucleotide, no ligand
[4] = ligand present: flavin mononucleotide, designed as: ON switch for flavin mononucleotide

Sequence	apparent Kd [1]	apparent Kd [2]	apparent Kd [3]	apparent Kd [4]
AUCAGCACGUGAGGAUAUGCGUCACUGCGAAAGCAGUACGGUAAGAUCACAUGAGGAUCACCCAUGUAGAAGGCACGAGCUGAU	16.6 nM	38.1 nM	–	–
UCCGUAAUUCUGAGCUUCGCGAUGAGAAGGGUAGAGGCUGGGUCCUACAUGAGGAUCACCCAUGUACAGGAUAUCAUUGCACGA	14.1 nM	30.3 nM	–	–
AUCAGCUCGUCAGGAUAUACGGCACUGCGUCAGCAGUGUGGUAAGAUCACAUGAGGAUCACCCAUGUAGAAGGGACGAGCUGAU	8.06 nM	84.6 nM	–	–
UGUGUGUGGCAGGAUAUGCCGGUCGUUGGACGGGUAGAAGGGUCUACAUGAGGAUCACCCAUGUGGCCGGUUGG	18.4 nM	20.2 nM	–	–
GGAUAGGACAGAGGAUAUACGGAUAGGAUCUACUAUCUUUCUCAAAUAACAUGAGGAUCACCCAUGUAGAAGGCUGUCCUAUCG	21.5 nM	122 nM	–	–
UGAUCGAGAGAUCUUAGAUUCUGGUAGGAUAUACAUUAUGUUAAAAUUACAUGAGGAUCACCCAUGUAGAAGGACUAGAGUCUA	6.13 nM	9.12 nM	–	–
UCGAUAAGGAGAGGAUAUGGACAUGAGGAUCACCCAUGUACAUGGGAAUAUAUACUGAAUUUUUACUAGAAGGCUUACAUAAUU	16.4 nM	14.8 nM	–	–
UAGUUUUAGCGAGGAUAUCGUAUGUUUAAUUUUUUAUAUUGUUUACAUGAGGAUCACCCAUGUUACGAGAAGGCGCAUGGGAUU	–	–	388 nM	100 nM
CCUUUGUCAGGAUAUCAGAACGCGCUCGUAGGGAGCGCGAAUGAGAAGGGACAUGAGGAUCACCCAUGUAAAGA	94.7 nM	492 nM	–	–
ACCAAUGCAGGAUAUACAUGAGGAUCACCCAUGUAUAACCUACAUAGAUGAUCAUCAUGUAGAAGGGCAAUGGA	13.1 nM	12.1 nM	–	–
CGUGCACAUGUAGGAUAUGGUUAUCUAUGUCUAGUUACUAGACAUAGAUAACCAGAAGGACAUGAGGAUCACCCAUGUAGCACG	346 nM	275 nM	–	–
CUUUUGUGAGGAUAUCAGUAGUAAAAAAAUAAAAUUACUACUGAGAAGGCACAUGAGGAUCACCCAUGUCUUUC	122 nM	76.8 nM	–	–
ACCAACAGGGUUGGUACCGGCGCGCAGGAUAUGCUUGCCUACAUGAGGAUCACCCAUGUCUAAAUGCAGAAGGGUGAGCUGAGC	–	–	193 nM	114 nM
UAAGUACGAGGAUAUACAUAGAUACAGAUACAUGUAGACGUACAUGAGGAUCACCCAUGUAGAAGGCGUAUAUA	67.9 nM	239 nM	–	–
GUAGCAUAAUUAGGAUAUUCAGCGAAUAGAUUGACAUGAGGAUCACCCAUGUGGCGAAAGCCUAGGGAGAAGGGAUAAUGCUAC	–	–	254 nM	120 nM
CAUUCUUUUCCGGAGGAUAUGCUACCCUUUACAUGAGGAUCACCCAUGUUACCCUCUUCUUGUCAGUAGAAGGCCGUUUCUUAAC	–	–	27.4 nM	25.1 nM
AUCAGCUCGUCAGGAUAUACGUCACUGCGUCAGCAGUGUGGUAAGAUCACAUGAGGAUCACCCAUGUAGAAGGGACUAGCUGAU	14.8 nM	294 nM	–	–
AAUAAUUAGUGAGGAUAUACAUAAUUUAUUACUGUAGAAGGCACAAACCUCAAGACAUGAGGAUCACCCAUGUGGUAUUUAAAU	213 nM	390 nM	–	–
ACCUAGACUAGGCCCACGGCAUCACAGGAUAUGCCGAUCACAUGAGGAUCACCCAUGUCAACUCCGCAGAAGGGUGAUAUCGUG	–	–	179 nM	14.1 nM
GUCAGCUCGUGAGGAUAUACAUCACUGCUUCGGCAGUGUAUUAAAAUAACAUGAGGAUCACCCAUGUAGAAGGCACGAGCUGAU	4.69 nM	5.51 nM	–	–
UCCACUACUGAGAAGGGAUACAUAUAGUUCUAGUCAGGAUAUCGAUACAGUGCAGCAUGAGGACAUGAGGAUCACCCAUGUAUU	–	–	22.1 nM	16.2 nM
UGAUAGGACAGAGGAUAUACGGAUAGGAUCUACUAUCUUUCUCAAAUAACAUGAGGAUCACCCAUGUAGAAGGCUGUCCUAUCU	23.2 nM	119 nM	–	–
AUAAUUUUAUAUAUCAUUUUAAUCAGAAGGCAUAACAUGAGGAUCACCCAUGUAAAUUAUUGUUAUGAGGAUAUGAAUUGGUUA	14.4 nM	54.8 nM	–	–
GCACGAGACUAAGGAUAUGAUGUACCUAUAUGUGACAUGAGGAUCACCCAUGUGGUAAGUAUGAUUCAGAAGGUAGAGACGUGC	–	–	28.2 nM	20.6 nM
GUGGGAAUCACAGGAUAUACAUGCGCCGCUUCGUUCUACAUGAGGAUCACCCAUGUGUGGUCCGUGUAGAAGGGUGUUUGUCAC	–	–	45.6 nM	30.1 nM
GCCGAAAAUGUGAGGAUAUACCUAUGGAAACAUAGGUAGAAGGCACAUGAGGAUCACCCAUGUGUUUCAACGGC	21.5 nM	107 nM	–	–
AACACGAGAGGUGUUGUCUAAUCACAUGAGGAUCACCCAUGUAAGGAUAUCGCGGCUAUCGGCAUCGAGAAGGUACAGGGUGCA	165 nM	58.9 nM	–	–
CUUUUGUGAGGAUAUCAGUAGUAAUACAAUAGUAUUAUUACUGAGAAGGCACAUGAGGAUCACCCAUGUUCCUC	40.9 nM	125 nM	–	–

Sequence	apparent Kd [1]	apparent Kd [2]	apparent Kd [3]	apparent Kd [4]
UCGAUGCUAGGAUAUACGUAUACCUCCACCGUUGAUUCCUCACAUGAGGAUCACCCAUGUAGAAGGAGCAUCUA	79.8 nM	137 nM	–	–
UAUAUAAUUAAGAGCUGGAACUCAACAUGAGGAUCACCCAUGUAGGAUAUCAGCACGAUAAGUGCUGAGAAGGACUACCAGCUC	18.2 nM	20.4 nM	–	–
GCCCAGCUAGGAUAUCGCACUGCAGACAUGAGGAUCACCCAUGUGAUGAGGUCUGAAUCCCGAGAAGGAGCAUGGA	17.8 nM	41.7 nM	–	–
AUAUGAUAGAUAGGAUAUACAGAUGAAUAAUAAGUAGAAGGAUCAAAUGGGAAUUAUACAUGAGGAUCACCCAUGUUUUUGAAU	–	–	45 nM	33.6 nM
CGUAUCGUAAGAGGAUAUAUGAGUCCUACAUGAGGAUCACCCAUGUAGGUGAUCUAACGAGAUUAGUAGAAGGCUUACGAUACG	–	–	14.3 nM	7.96 nM
UUGCCUCAGAACAUGAGGAUCACCCAUGUGCUGCGGGCAACGUAGGAUAUGAUGGUUCGAUACCAUCAGAAGGAUGAUGGUACC	–	–	5.42 nM	5.22 nM
AAUGUGUCAGGAUAUAGUAGACUCCUUGGAACGGUAGUCAGUUAGAAGGGACAUGAGGAUCACCCAUGUCGAGU	19.3 nM	19.6 nM	–	–
AUCUUGUCAGGAUAUCGUACAAUAUGGAAAACAUAGAGGUACGAGAAGGGACAUGAGGAUCACCCAUGUAAAAC	40.2 nM	84.5 nM	–	–
GAACUCGUGAAGGAUAUCCGUACCAAAGCGGCAGGAGAAGGUCACACAUGAGGAUCACCCAUGUGGUACCUCGU	30 nM	130 nM	–	–
GGGUACAUUGGAGGAUAUCAUGUAAAUACAUGAGGAUCACCCAUGUCGAUGGAGACAUCGGAGAUUGAGAAGGCCGAUGUACCG	–	–	183 nM	9.08 nM
AGAGGUCUCUGUGAUAACGGUACGAAGGAUAUGCAUGGAUGGGCCGAGACAUGAGGAUCACCCAUGUAGAAGGUCGAUGCGCGU	51 nM	65.7 nM	–	–
UAUAUAUAGUAAGGAUAUGUAAUCAUUUUAUAAACAGAAGGUACUGACAUGAGGAUCACCCAUGUUUUAGUGUGGGCAUGUAGA	86.4 nM	141 nM	–	–
GGAAAGUCAGGAUAUGGAUAAUAAAUACAAAUAGAAACAAACCAGAAGGGACAUGAGGAUCACCCAUGUAAACA	24.1 nM	23.1 nM	–	–
AAGCUCGUGUGAGGAUAUGCCGCCGUUUCGGCUGCAGAAGGUGCUACGUUACAUGAGGAUCACCCAUGUCUCUGUUGUUUCGUG	–	–	23 nM	22.3 nM
GACAAACAUGAGGAUCACCCAUGUUCAGACGAACAAGGAUAUGUGUGGAAACCGUACUAUACAGAAGGUGUCUGUC	–	–	39.7 nM	23.8 nM
GGGUACAUGGGAGGAUAUCCUCAAGAGACAUGAGGAUCACCCAUGUAUUAUAAGCCGAAAGGCAUGGAGAAGGCCCAUGUACCG	–	–	62 nM	19.1 nM
GGAUGACAAAGUCAUCCUAUUCGAACAUGAGGAUCACCCAUGUAGGAUAUGCUAGUCAAAGACUAGCAGAAGGACAUGUGCCUU	36.4 nM	164 nM	–	–
UUUCUUGGGCAAGGAUAUCCUGUGCGGUUCCGGCUCGUGUCUGUCACAUGAGGAUCACCCAUGUGGGAGAAGGUGCCUGCGGUA	6.41 nM	6.77 nM	–	–
AGACCCUGAACGAAAUCAUACAGUCAGGAUAUACAUGAGGAUCACCCAUGUGCGUACCAACUCGUGUAGAAGGGACUUUCAGGG	12.3 nM	30.2 nM	–	–
CUUUCGUGAGGAUAUGUGGCUUCGAUCGUGAAAACGAGGCUACAGAAGGCACAUGAGGAUCACCCAUGUUCCUC	34.4 nM	454 nM	–	–
UAUGACAUGAGGAUCACCCAUGUCAGCGAGAAAUGAGAGUCACAGGAUAUGUUUUCGGCCGGCAGACAGAAGGGUGACCCUCAG	–	–	7.21 nM	6.89 nM
CCAAUAAGCCAAGGAUAUCAGCCGGGUACGAGGUGAGAAGGUGGCCGAGGGAAUUACGGACAUGAGGAUCACCCAUGUACCCGU	–	–	4.98 nM	4.21 nM
UACGCGUAGGAGAAGGGCCCACUAUAGGGUAAGUGCUGUUCUCACAUGAGGAUCACCCAUGUGCGGCAGGAUAUCCACGCGUGC	11.6 nM	66.7 nM	–	–
GGAAGACAAAGUCUUCCAUAACGAACAUGAGGAUCACCCAUGUAGGAUAUGCUACUCAAAGAGUAGCAGAAGGACAUGUGUCUU	28.1 nM	129 nM	–	–
GCAGCAUAGUUUACUAACUGUUACAUGAGGAUCACCCAUGUUUAGGAUAUGGUCUGGAUUACAGGCCAGAAGGGAACAAGCUGC	14.6 nM	12.3 nM	–	–
GCGGGCAGCACAGGAUAUGUGACGUACAUGAGGAUCACCCAUGUGCGAAUGGCAGAAGGGUGAGGCCUCGGUGACCGAUUUCCG	–	–	16 nM	5.59 nM
GCAGAGCUAGGAUAUGCUGGGCUGCAGUAAAAUGGUCACUCACAUGAGGAUCACCCAUGUAGAAGGAGCAGUGU	26.5 nM	40 nM	–	–
